Source: article PMC5586474 (Journal of the American Heart Association: Cardiovascular …, 2017)

Assays:
ACKR3 = ACKR3 (Homo sapiens, UniProt P25106); assay: PRESTO‐Tango β‐arrestin 2 recruitment assay for ACKR3; format: cell-based; conditions: HTLA cells, overnight, 37°C, n=3
ACKR3:α1B‐AR = assay: PLA, ACKR3:α1B‐AR interaction in hVSMCs; format: cell-based, human; conditions: peptide 10 μmol/L, 30 minutes, 37°C; vs vehicle; Figure 8B; n=3
In short: (§1)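 hVSMCs got vehicle or test peptide (10 μmol/L, 30 min, 37°C), were washed, fixed in 4% PFA (15 min, RT) and blocked overnight at 4°C in 3% BSA/PBS. Receptor‐specific primaries (1:500) ran 105 min at 37°C, then PLA probes (1:5) 60 min, ligation 30 min and amplification 100 min, all at 37°C. DAPI‐mounted spots were counted per cell from 10 images per condition per experiment.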

CXCR4:α1D‐AR = assay: PLA, CXCR4:α1D‐AR interaction in hVSMCs; format: cell-based, human; conditions: peptide 10 μmol/L, 30 minutes, 37°C; vs vehicle; Figure 8B; n=3
In short: as §1

CXCR4:α1B‐AR = assay: PLA, CXCR4:α1B‐AR interaction in hVSMCs; format: cell-based, human; conditions: peptide 10 μmol/L, 30 minutes, 37°C; vs vehicle; Figure 8B; n=3
In short: as §1

ACKR3:CXCR4 = assay: PLA, ACKR3:CXCR4 interaction in hVSMCs; format: cell-based, human; conditions: peptide 10 μmol/L, 30 minutes, 37°C; vs vehicle; Figure 8B; n=3
In short: as §1

ACKR3:α1A‐AR = assay: PLA, ACKR3:α1A‐AR interaction in hVSMCs; format: cell-based, human; conditions: peptide 10 μmol/L, 30 minutes, 37°C; vs vehicle; Figure 8B; n=3
In short: as §1

ACKR3:α1D‐AR = assay: PLA, ACKR3:α1D‐AR interaction in hVSMCs; format: cell-based, human; conditions: peptide 10 μmol/L, 30 minutes, 37°C; vs vehicle; Figure 8B; n=3
In short: as §1

α1b‐AR = assay: PRESTO‐Tango β‐arrestin 2 recruitment assay for α1b‐AR; format: cell-based; conditions: PE plus 10 μmol/L TM peptide; HTLA cells, overnight, 37°C; Figure 9C; n=3
In short: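 HTLA cells were transfected with the α1B‐AR‐Tango plasmid (1.5 μg, Lipofectamine 3000). The next day they were replated at 1×10⁵/well on poly‐L‐lysine and left to attach for ≥4 h. PE ± 10 μmol/L test peptide, made at twice final concentration in medium, was added 1:1 and incubated overnight at 37°C. Luminescence was read with Bright‐Glo in HBSS/20 mmol/L HEPES, as % of RLU at […].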

rat mesenteric arteries [1] = assay: Pressure myography, PE‐induced vasoconstriction of isolated mesenteric arteries; set-up: species or system rat (Sprague‐Dawley); conditions: TM peptide 100 μmol/L vs vehicle; 80 mm Hg; Figure 9G; n=3
In short: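 Mesenteric arteries from male Sprague-Dawley rats (isoflurane 3.5% anaesthesia) kept in bicarbonate salt buffer (130 mmol/L NaCl, 4.7 mmol/L KCl, 5.5 mmol/L d-glucose, 1.16 mmol/L CaCl₂), gassed 95% O₂/5% CO₂, 37°C. Vessels pressurized to 80 mm Hg, pretreated with vehicle or test peptide (10 or 100 μmol/L). Cumulative PE added to bath; dose-response curves fitted by nonlinear regression.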

rat mesenteric arteries [2] = conditions: isolated mesenteric rat arteries; cited from earlier work
α1‐AR = assay: PE‐induced IP3 production; format: cell-based, human; conditions: 1 μmol/L PE; for effect of α1‐AR antagonist on PE‐induced IP3 production: antagonist 10 μmol/L, 30 minutes, 37°C, Figure 5E

Sequence of ACKR3 (P25106 whole entry): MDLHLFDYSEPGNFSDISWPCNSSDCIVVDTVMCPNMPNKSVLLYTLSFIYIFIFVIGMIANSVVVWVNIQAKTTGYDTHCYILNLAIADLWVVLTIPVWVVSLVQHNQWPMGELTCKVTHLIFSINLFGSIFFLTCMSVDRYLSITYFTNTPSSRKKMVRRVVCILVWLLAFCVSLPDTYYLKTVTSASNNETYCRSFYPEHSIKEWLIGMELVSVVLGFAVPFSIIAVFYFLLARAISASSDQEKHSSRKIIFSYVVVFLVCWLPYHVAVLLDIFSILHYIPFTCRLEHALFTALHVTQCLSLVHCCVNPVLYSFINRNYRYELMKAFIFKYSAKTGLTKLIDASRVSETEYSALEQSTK

Row | Compound | effect of TM peptide on PLA signals for ACKR3:α1B‐AR (ACKR3:α1B‐AR) | effect of TM peptide on PLA signals for CXCR4:α1D‐AR (CXCR4:α1D‐AR) | effect of TM peptide on PLA signals for CXCR4:α1B‐AR (CXCR4:α1B‐AR) | effect of TM peptide on PLA signals for ACKR3:CXCR4 (ACKR3:CXCR4) | effect of TM peptide on PLA signals for ACKR3:α1A‐AR (ACKR3:α1A‐AR) | effect of TM peptide on PLA signals for ACKR3:α1D‐AR (ACKR3:α1D‐AR) | effect of α1‐AR antagonist on PE‐induced IP3 production (α1‐AR; 5 minutes, n=3) | further results
1 | CXCL11: natural ACKR3 agonist; chemokine, from Protein Foundry | – | – | – | – | – | – | – | EC50 (ACKR3; read-out: EC50 for β‐arrestin 2 recruitment to ACKR3, agonist, luminescence, Figure 2A, mean±SEM): 16.5 ± 4.9 nM
2 | YILNLAIADLWVVLTIPVWVVDDD [TM2] | significantly reduced PLA signals | did not affect signals for CXCR4:α1D‐AR complexes | increased signals for CXCR4:α1B‐AR complexes | reduced after incubation with all TM peptide analogs (TM2>TM4>TM7) | did not affect signals for ACKR3:α1A‐AR complexes | significantly reduced PLA signals | – | activation of ACKR3 by TM peptide (β‐arrestin 2 recruitment) (ACKR3; peptide alone, Figure 9A): without intrinsic agonist activity within the tested range of concentrations; effect of TM peptide on PE‐induced β‐arrestin 2 recruitment to α1b‐AR (α1b‐AR): did not inhibit β‐arrestin 2 recruitment to recombinant α1b‐AR on PE stimulation
3 | VVCILWLLAFCVSLPDTYYLDD [TM4] | reduced PLA signals for ACKR3:α1B‐AR complexes | did not affect signals for CXCR4:α1D‐AR complexes | increased signals for CXCR4:α1B‐AR complexes | reduced after incubation with all TM peptide analogs (TM2>TM4>TM7) | without affecting ACKR3:α1A/D‐AR interactions | without affecting ACKR3:α1A/D‐AR interactions | – | effect of TM peptide on potency of PE to induce vasoconstriction (significance) (rat mesenteric arteries [1]): P>0.05 versus vehicle
4 | CXCL12: natural ACKR3 agonist; cognate ligand of CXCR4 and ACKR3, from Protein Foundry | – | – | – | – | – | – | – | effect on PE‐induced vasoconstriction (rat mesenteric arteries [2]): attenuates PE‐induced vasoconstriction; CXCL12 effect on PE‐induced signaling in the presence of the TM2 peptide (α1‐AR; hVSMCs, TM2 10 μmol/L plus CXCL12 1 μmol/L, Figure 9E): did not enhance PE‐induced signaling
5 | CNC[C@H](O)c1cccc(O)c1 [PE, Phenylephrine] | – | – | – | – | – | – | – | increase of cellular IP3 concentrations on PE stimulation after NT siRNA (α1‐AR; hVSMCs incubated with NT siRNA, Figure 5D, n=4): 4.8 fold; increase of cellular IP3 concentrations on PE stimulation (α1‐AR; hVSMCs without siRNA, 5 minutes, Figure 2B, n=3): 5.3 fold
6 | DDDLHVTQCLSLVHCCVNPVLYSFIN [TM7] | did not alter signals | did not significantly affect signals | did not significantly affect signals | reduced after incubation with all TM peptide analogs (TM2>TM4>TM7) | significantly increased the number of PLA signals for ACKR3:α1A‐AR complexes | did not alter signals | – | effect of TM peptide on potency of PE to induce vasoconstriction (significance) (rat mesenteric arteries [1]): P>0.05 versus vehicle
7 | COc1ccccc1N1CCN(CCN2C(=O)CC3(CCCC3)CC2=O)CC1 [BMY 7378] | – | – | – | – | – | – | could be inhibited | –
8 | COc1cc2nc(N3CCN(C(=O)c4ccco4)[C@H]4CCCC[C@H]43)nc(N)c2cc1OC (racemic) [cyclazosin, Cyclazosin] | – | – | – | – | – | – | could be inhibited | –
9 | Cc1ccc(N(CC2=NCCN2)c2cccc(O)c2)cc1 [phentolamine, Phentolamine] | – | – | – | – | – | – | could be inhibited | –
